The values below come from ChEMBL document CHEMBL3758120, “Synthesis and Mechanism Studies of 1,3-Benzoazolyl Substituted Pyrrolo[2,3-b]pyrazine Derivatives as Nonintercalative Topoisomerase II Catalytic Inhibitors” (J Med Chem, 2016).

Activity calls are given as the source filed them. No cut-off for these calls is given here.

The target in assay [1] is T1, DNA topoisomerase 2-alpha (Homo sapiens, UniProt P11388). Put plainly: Inhibition of purified human topoisomerase 2-mediated relaxation of supercoiled pBR322 DNA at 50 uM incubated for 30 mins in presence of 1 mM ATP by agarose gel electrophoresis. An outline of the steps: (§1)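 Reactions contained 0.2 μg supercoiled pBR322 in 50 mM Tris-HCl pH 8.0, 150 mM NaCl, 10 mM MgCl2, 0.5 mM DTT, 30 μg/ml BSA, normally 2 mM ATP (1, 2 or 4 mM in ATP-competition runs). Started with 1 U human Topo II, 30 min at 37 °C, stopped with sarcosyl buffer, run on 1% agarose 1.5 h at 75 V, gel-stained and imaged under UV.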
T1 sequence (P11388 whole entry): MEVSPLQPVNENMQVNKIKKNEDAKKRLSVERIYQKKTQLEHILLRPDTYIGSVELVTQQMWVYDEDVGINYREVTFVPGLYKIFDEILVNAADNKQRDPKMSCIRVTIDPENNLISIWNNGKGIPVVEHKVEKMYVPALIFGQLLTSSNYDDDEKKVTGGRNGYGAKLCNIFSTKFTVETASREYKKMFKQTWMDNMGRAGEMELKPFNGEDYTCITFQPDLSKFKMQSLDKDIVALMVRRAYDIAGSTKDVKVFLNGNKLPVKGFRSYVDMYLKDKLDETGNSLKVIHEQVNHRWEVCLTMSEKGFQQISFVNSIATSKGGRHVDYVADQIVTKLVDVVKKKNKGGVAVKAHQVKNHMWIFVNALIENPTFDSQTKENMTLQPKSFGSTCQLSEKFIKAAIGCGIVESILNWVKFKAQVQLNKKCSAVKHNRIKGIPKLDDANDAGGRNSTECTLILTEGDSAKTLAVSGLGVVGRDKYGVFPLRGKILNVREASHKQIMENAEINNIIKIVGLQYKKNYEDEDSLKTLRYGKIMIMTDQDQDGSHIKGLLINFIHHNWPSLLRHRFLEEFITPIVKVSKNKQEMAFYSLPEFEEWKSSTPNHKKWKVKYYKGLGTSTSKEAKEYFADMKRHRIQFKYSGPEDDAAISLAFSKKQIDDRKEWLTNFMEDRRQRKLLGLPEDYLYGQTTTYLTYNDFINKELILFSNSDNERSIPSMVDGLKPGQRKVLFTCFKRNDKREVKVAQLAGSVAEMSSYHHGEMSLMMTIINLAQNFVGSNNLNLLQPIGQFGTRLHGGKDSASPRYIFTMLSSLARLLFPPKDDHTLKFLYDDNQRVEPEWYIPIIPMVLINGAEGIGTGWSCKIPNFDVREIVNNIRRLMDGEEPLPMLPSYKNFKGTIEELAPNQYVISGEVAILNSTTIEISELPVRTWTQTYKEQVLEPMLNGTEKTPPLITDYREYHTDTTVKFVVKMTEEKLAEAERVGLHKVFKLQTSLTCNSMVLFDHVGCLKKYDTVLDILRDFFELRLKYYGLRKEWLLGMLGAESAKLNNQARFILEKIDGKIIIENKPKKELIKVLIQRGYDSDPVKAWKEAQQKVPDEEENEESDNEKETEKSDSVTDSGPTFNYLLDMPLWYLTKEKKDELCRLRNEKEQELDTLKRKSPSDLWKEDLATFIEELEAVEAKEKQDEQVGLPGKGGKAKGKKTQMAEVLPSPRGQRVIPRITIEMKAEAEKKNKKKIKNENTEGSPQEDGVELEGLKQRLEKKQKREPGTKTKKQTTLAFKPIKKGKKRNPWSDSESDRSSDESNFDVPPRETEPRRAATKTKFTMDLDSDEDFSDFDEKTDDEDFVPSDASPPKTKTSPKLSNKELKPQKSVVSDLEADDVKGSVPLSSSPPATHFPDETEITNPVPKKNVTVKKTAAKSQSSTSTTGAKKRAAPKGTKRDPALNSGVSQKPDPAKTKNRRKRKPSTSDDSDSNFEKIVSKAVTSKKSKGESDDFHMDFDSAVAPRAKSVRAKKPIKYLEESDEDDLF

The target in assay [2] is T1, DNA topoisomerase 2-alpha. The conditions noted are these: HL-60, 5 uM.
Assay [3] concerns Calf thymus DNA. Description: Binding affinity to calf thymus DNA by UV-visible spectrophotometric analysis. It is filed as nucleic-acid assay. The settings on record: Bos taurus. An outline of the steps: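 Compound fixed at 5 μM in DPBS pH 7.4 with 1% DMSO, titrated with CT-DNA (0–25 μM; concentration from A260, ε 13 200 M(bp)⁻¹cm⁻¹; A260/280 1.8–1.9). After 20 min equilibration at room temperature, absorption spectra recorded over 300–500 nm.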

In assay [4] the target is T1, DNA topoisomerase 2-alpha. Description: Inhibition of purified human topoisomerase 2-mediated relaxation of supercoiled pBR322 DNA at 50 uM incubated for 30 mins in presence of 4 mM ATP by agarose gel electrophoresis. An outline of the steps: as §1
Assay [5] deals with T1, DNA topoisomerase 2-alpha. The conditions noted are these: HL-60, 5 uM. This is another data set of the same source.
Assay [6] concerns Escherichia coli. Description: Binding affinity to Escherichia coli pBR322 DNA assessed as intercalation of pBR322 DNA at 0.1 to 100 uM by fluorescence based ethidium bromide displacement assay. A digest of the protocol:
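Increasing concentrations added to 20 nM pBR322 plasmid with 2.5 μM ethidium bromide in 10 mM HEPES pH 7.9, 100 mM KCl, 5 mM MgCl2, 0.1 mM EDTA. Fluorescence emission spectra recorded (excitation 510 nm, emission max 595 nm) at each concentration; mAMSA used as intercalating reference.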

The IC50 is the concentration needed to halve the response being measured. `CN(C)CCCCn1c(N)c(-c2nc3ccccc3[nH]2)c2nc(C#N)c(C#N)nc21`: the IC50 is 0.9 µM in assay [1] and 16.5 µM in assay [4]. Moreover, the inhibition entry in assay [2] was “Active”. This molecule also yielded a Kb in assay [3] of 2.8 ×10⁵ /M. In addition, the inhibition result in assay [5] and in assay [6] was “inactive” throughout.
